Assay results from ChEMBL document CHEMBL4673214, “Synthesis and antibacterial bioactivities of cationic deacetyl linezolid amphiphiles” (Eur J Med Chem, 2018).
Values after ≈ are worked out from the molar mass of the structure shown. Active and inactive are the calls of the source. The rule behind the calls is not given here.

Tests used:
Cell membrane [1] = assay: Induction of cytoplasmic membrane depolarization in Escherichia coli ATCC 25922 at 20 ug/ml measured for 12 mins by DiSC35 dye-based fluorescence assay; type: subcellular; details: dose 20.0 µg/ml
Summary of the method: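 Mid-log bacteria were washed and resuspended at ~10^8 CFU/mL: S. aureus in PBS, E. coli in 5 mM HEPES/5 mM glucose/100 mM KCl (1:1:1). Cells were loaded with diSC35 (10 µM stock) for 30 min (S. aureus) or 40 min (E. coli, plus EDTA). Fluorescence (ex 622/em 670 nm) was read for an 8 min baseline, then every 2 min for 12 min after compound at 20 µg/mL final. Water served as control.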

Cell membrane [2] = assay: Induction of inner membrane permeabilization in Escherichia coli ATCC 25922 at 20 ug/ml measured for 12 mins by propidium iodide staining based fluorescence microscopic analysis; details: dose 20.0 µg/ml
Summary of the method: (§1)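 Mid-log bacteria were washed and resuspended at ~10^8 CFU/mL and preincubated with propidium iodide (10 µM stock) for 30 min (S. aureus) or 40 min (E. coli). Fluorescence (ex 535/em 617 nm) was read on a plate for an 8 min baseline, then every 2 min for 12 min after compound at 20 µg/mL final. Water served as control.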

Cell membrane [3] = assay: Induction of inner membrane permeabilization in Staphylococcus aureus ATCC 29213 at 20 ug/ml measured for 12 mins by propidium iodide staining based fluorescence microscopic analysis; details: dose 20.0 µg/ml; summary of the method: as §1
Enterobacteriaceae [4] = assay: Antibacterial activity against NDM1 producing carbapenem-resistant Enterobacteriaceae clinical isolate 10 assessed as reduction in bacterial growth incubated for 16 to 20 hrs by CLSI-based broth microdilution method; type: functional; details: time 16-20 hrs
Summary of the method: (§2)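 Clinical isolates tested by broth microdilution in cation-adjusted Mueller-Hinton broth. Cultures grown 4-6 h (~10^8 CFU/mL) were diluted to ~10^6 CFU/mL and mixed 1:1 with compound serial dilutions made from 256 down to 0.5 µg/mL (pre-mixing). Plates held at 37 °C for 16-20 h, then read for growth. Each concentration run in duplicate, whole experiment at least twice.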

Enterobacteriaceae [5] = assay: Antibacterial activity against NDM1 producing carbapenem-resistant Enterobacteriaceae clinical isolate 8 assessed as reduction in bacterial growth incubated for 16 to 20 hrs by CLSI-based broth microdilution method; type: functional; details: time 16-20 hrs; summary of the method: as §2
Enterobacteriaceae [6] = assay: Antibacterial activity against NDM1 producing carbapenem-resistant Enterobacteriaceae clinical isolate 7 assessed as reduction in bacterial growth incubated for 16 to 20 hrs by CLSI-based broth microdilution method; type: functional; details: time 16-20 hrs; summary of the method: as §2
Enterobacteriaceae [7] = assay: Antibacterial activity against NDM1 producing carbapenem-resistant Enterobacteriaceae clinical isolate 6 assessed as reduction in bacterial growth incubated for 16 to 20 hrs by CLSI-based broth microdilution method; type: functional; details: time 16-20 hrs; summary of the method: as §2
Enterobacteriaceae [8] = assay: Antibacterial activity against NDM1 producing carbapenem-resistant Enterobacteriaceae clinical isolate 4 assessed as reduction in bacterial growth incubated for 16 to 20 hrs by CLSI-based broth microdilution method; type: functional; details: time 16-20 hrs; summary of the method: as §2
Enterobacteriaceae [9] = assay: Antibacterial activity against NDM1 producing carbapenem-resistant Enterobacteriaceae clinical isolate 3 assessed as reduction in bacterial growth incubated for 16 to 20 hrs by CLSI-based broth microdilution method; type: functional; details: time 16-20 hrs; summary of the method: as §2
Enterobacteriaceae [10] = assay: Antibacterial activity against NDM1 producing carbapenem-resistant Enterobacteriaceae clinical isolate 2 assessed as reduction in bacterial growth incubated for 16 to 20 hrs by CLSI-based broth microdilution method; type: functional; details: time 16-20 hrs; summary of the method: as §2
Klebsiella pneumoniae [11] = assay: Antibacterial activity against carbapenem-resistant Klebsiella pneumoniae clinical isolate 9 assessed as reduction in bacterial growth incubated for 16 to 20 hrs by CLSI-based broth microdilution method; type: functional; details: time 16-20 hrs; summary of the method: as §2
Klebsiella pneumoniae [12] = assay: Antibacterial activity against carbapenem-resistant Klebsiella pneumoniae clinical isolate 8 assessed as reduction in bacterial growth incubated for 16 to 20 hrs by CLSI-based broth microdilution method; type: functional; details: time 16-20 hrs; summary of the method: as §2
Klebsiella pneumoniae [13] = assay: Antibacterial activity against carbapenem-resistant Klebsiella pneumoniae clinical isolate 7 assessed as reduction in bacterial growth incubated for 16 to 20 hrs by CLSI-based broth microdilution method; type: functional; details: time 16-20 hrs; summary of the method: as §2
Klebsiella pneumoniae [14] = assay: Antibacterial activity against carbapenem-resistant Klebsiella pneumoniae clinical isolate 6 assessed as reduction in bacterial growth incubated for 16 to 20 hrs by CLSI-based broth microdilution method; type: functional; details: time 16-20 hrs; summary of the method: as §2
Klebsiella pneumoniae [15] = assay: Antibacterial activity against carbapenem-resistant Klebsiella pneumoniae clinical isolate 5 assessed as reduction in bacterial growth incubated for 16 to 20 hrs by CLSI-based broth microdilution method; type: functional; details: time 16-20 hrs; summary of the method: as §2
Klebsiella pneumoniae [16] = assay: Antibacterial activity against carbapenem-resistant Klebsiella pneumoniae clinical isolate 3 assessed as reduction in bacterial growth incubated for 16 to 20 hrs by CLSI-based broth microdilution method; type: functional; details: time 16-20 hrs; summary of the method: as §2
Staphylococcus aureus [17] = assay: Antibacterial activity against methicillin-resistant Staphylococcus aureus clinical isolate 10 assessed as reduction in bacterial growth incubated for 16 to 20 hrs by CLSI-based broth microdilution method; type: functional; details: time 16-20 hrs; summary of the method: as §2
Staphylococcus aureus [18] = assay: Antibacterial activity against methicillin-resistant Staphylococcus aureus clinical isolate 9 assessed as reduction in bacterial growth incubated for 16 to 20 hrs by CLSI-based broth microdilution method; type: functional; details: time 16-20 hrs; summary of the method: as §2
Staphylococcus aureus [19] = assay: Antibacterial activity against methicillin-resistant Staphylococcus aureus clinical isolate 8 assessed as reduction in bacterial growth incubated for 16 to 20 hrs by CLSI-based broth microdilution method; type: functional; details: time 16-20 hrs; summary of the method: as §2
Enterobacteriaceae [20] = assay: Antibacterial activity against NDM1 producing carbapenem-resistant Enterobacteriaceae clinical isolate 9 assessed as reduction in bacterial growth incubated for 16 to 20 hrs by CLSI-based broth microdilution method; type: functional; details: time 16-20 hrs; summary of the method: as §2
Staphylococcus aureus [21] = assay: Antibacterial activity against methicillin-resistant Staphylococcus aureus clinical isolate 5 assessed as reduction in bacterial growth incubated for 16 to 20 hrs by CLSI-based broth microdilution method; type: functional; details: time 16-20 hrs; summary of the method: as §2
Staphylococcus aureus [22] = assay: Antibacterial activity against methicillin-resistant Staphylococcus aureus clinical isolate 4 assessed as reduction in bacterial growth incubated for 16 to 20 hrs by CLSI-based broth microdilution method; type: functional; details: time 16-20 hrs; summary of the method: as §2
Staphylococcus aureus [23] = assay: Antibacterial activity against methicillin-resistant Staphylococcus aureus clinical isolate 2 assessed as reduction in bacterial growth incubated for 16 to 20 hrs by CLSI-based broth microdilution method; type: functional; details: time 16-20 hrs; summary of the method: as §2
Staphylococcus aureus [24] = assay: Antibacterial activity against methicillin-resistant Staphylococcus aureus clinical isolate 1 assessed as reduction in bacterial growth incubated for 16 to 20 hrs by CLSI-based broth microdilution method; type: functional; details: time 16-20 hrs; summary of the method: as §2
Salmonella enterica = assay: Antibacterial activity against Salmonella enterica ATCC 8387 assessed as reduction in bacterial growth incubated for 16 to 20 hrs by CLSI-based broth microdilution method; type: functional; details: time 16-20 hrs
Summary of the method: (§3)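 Broth microdilution following CLSI, in cation-adjusted Mueller-Hinton broth. Inoculum from a 4-6 h culture (~10^8 CFU/mL), diluted to ~10^6 CFU/mL. Water stocks were serially diluted in MHB (256 to 0.5 µg/mL) and mixed 1:1 with the inoculum. Plates ran 16-20 h at 37 °C. MIC was read visually. Each concentration was tested in duplicate, and the experiment was repeated at least twice.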

Escherichia coli = assay: Antibacterial activity against Escherichia coli ATCC 25922 assessed as reduction in bacterial growth incubated 16 to 20 hrs by CLSI-based broth microdilution method; type: functional; details: time 16-20 hrs; summary of the method: as §3
Enterococcus faecalis = assay: Antibacterial activity against Enterococcus faecalis ATCC 29212 assessed as reduction in bacterial growth incubated 16 to 20 hrs by CLSI-based broth microdilution method; type: functional; details: time 16-20 hrs; summary of the method: as §3
Klebsiella pneumoniae [25] = assay: Antibacterial activity against carbapenem-resistant Klebsiella pneumoniae clinical isolate 1 assessed as reduction in bacterial growth incubated for 16 to 20 hrs by CLSI-based broth microdilution method; type: functional; details: time 16-20 hrs; summary of the method: as §2
Staphylococcus aureus [26] = assay: Antibacterial activity against Staphylococcus aureus ATCC 29213 assessed as reduction in bacterial growth incubated for 16 to 20 hrs by CLSI-based broth microdilution method; type: functional; details: time 16-20 hrs; summary of the method: as §3

| SMILES | Activity (Cell membrane [1]) | Activity (Cell membrane [2]) | Activity (Cell membrane [3]) | MIC (Enterobacteriaceae [4]) [µg/mL] | MIC (Enterobacteriaceae [5]) [µg/mL] | MIC (Enterobacteriaceae [6]) [µg/mL] | MIC (Enterobacteriaceae [7]) [µg/mL] | MIC (Enterobacteriaceae [8]) [µg/mL] | MIC (Enterobacteriaceae [9]) [µg/mL] | MIC (Enterobacteriaceae [10]) [µg/mL] | MIC (Klebsiella pneumoniae [11]) [µg/mL] | MIC (Klebsiella pneumoniae [12]) [µg/mL] | MIC (Klebsiella pneumoniae [13]) [µg/mL] | MIC (Klebsiella pneumoniae [14]) [µg/mL] | MIC (Klebsiella pneumoniae [15]) [µg/mL] | MIC (Klebsiella pneumoniae [16]) [µg/mL] | MIC (Staphylococcus aureus [17]) [µg/mL] | MIC (Staphylococcus aureus [18]) [µg/mL] | MIC (Staphylococcus aureus [19]) [µg/mL] | MIC (Enterobacteriaceae [20]) [µg/mL] | also measured |
| --- | --- | --- | --- | --- | --- | --- | --- | --- | --- | --- | --- | --- | --- | --- | --- | --- | --- | --- | --- | --- | --- |
| CCCCCCCCCCCN(C[C@H]1CN(c2ccc(N3CCOCC3)c(F)c2)C(=O)O1)C(=O)[C@@H](N)CCCCN.Cl.Cl | Active | Active | Active | 16 | 16 | 16 | 16 | 16 | 16 | > 64 | 16 | 16 | 16 | 16 | 16 | 16 | 4 | 4 | 4 | 16 | MIC (Staphylococcus aureus [21]): 4 µg/mL; MIC (Staphylococcus aureus [22]): 4 µg/mL; MIC (Staphylococcus aureus [23]): 4 µg/mL; MIC (Staphylococcus aureus [24]): 4 µg/mL; MIC (Salmonella enterica): 16 µg/mL; MIC (Escherichia coli): 8 µg/mL; MIC (Enterococcus faecalis): 4 µg/mL; MIC (Klebsiella pneumoniae [25]): 16 µg/mL; MIC (Staphylococcus aureus [26]): 2 µg/mL |
| C[C@@H](O)[C@H]1C(=O)N2C(C(=O)O)=C(S[C@@H]3CN[C@H](C(=O)N(C)C)C3)[C@H](C)[C@H]12 [MEROPENEM] | inactive | inactive | inactive | > 64 | > 64 | 64 (≈ 167 µM) | 2 (≈ 5.22 µM) | 64 (≈ 167 µM) | 64 (≈ 167 µM) | 16 (≈ 41.7 µM) | > 64 | 32 (≈ 83.4 µM) | > 64 | > 64 | 32 (≈ 83.4 µM) | 2 (≈ 5.22 µM) | 32 (≈ 83.4 µM) | 64 (≈ 167 µM) | 64 (≈ 167 µM) | > 64 | MIC (Staphylococcus aureus [21]): 64 µg/mL (≈ 167 µM); MIC (Staphylococcus aureus [22]): 32 µg/mL (≈ 83.4 µM); MIC (Staphylococcus aureus [23]): 64 µg/mL (≈ 167 µM); MIC (Staphylococcus aureus [24]): 64 µg/mL (≈ 167 µM); MIC (Salmonella enterica): < 0.125 µg/mL; MIC (Escherichia coli): < 0.125 µg/mL; MIC (Enterococcus faecalis): 4 µg/mL (≈ 10.4 µM); MIC (Klebsiella pneumoniae [25]): > 64 µg/mL; MIC (Staphylococcus aureus [26]): 0.125 µg/mL (≈ 0.326 µM) |
